{"data": "Assay results from different studies", "Fibroblast growth factor 14": "Fibroblast growth factor 14 (Homo sapiens, UniProt Q92915)", "HTR1A": "5-hydroxytryptamine receptor 1A (HTR1A, Homo sapiens, UniProt P08908)", "note": "Each line is one published result; the experiments were not run side by side."}
{"Compound": "N#Cc1ccc(NC(=O)Nc2ccccc2)cc1", "target": "Serine/threonine-protein kinase RIO2 (RIOK2, Homo sapiens, UniProt Q9BVS4)", "test": "cell-free assay, competition with immobilised ligand", "setting": "25 µM", "endpoint": "remaining binding", "result": "68%"}
{"Compound": "Cc1cccc(NC(=O)Cn2cc(CO)c3ccccc32)c1", "target": "Fibroblast growth factor 14", "test": "binding, SPR", "endpoint": "kon", "result": "8900 M⁻¹ s⁻¹"}
{"Compound": "NC/C(=C\\F)COc1cccc(Cn2c(=S)[nH]c(=O)c3[nH]cnc32)c1", "target": "Glucocorticoid receptor (NR3C1, Homo sapiens, UniProt P04150)", "test": "ligand displacement, radioligand", "setting": "10 µM", "endpoint": "inhibition", "result": "< 50%"}
{"Compound": "C#Cc1cc(-c2cc(Nc3nc(N[C@@H](C)c4ccc(F)cn4)ncc3Cl)n[nH]2)ccc1C=O", "target": "Serine/threonine-protein kinase TAO2 (TAOK2, Homo sapiens, UniProt Q9UL54)", "test": "enzyme activity, inhibitor", "setting": "0.2 µM", "endpoint": "inhibition", "result": "3.89%"}
{"Compound": "C1=C/COCc2cc(ccc2OCCN2CCCC2)Nc2nccc(n2)-c2cccc(c2)COC/1", "target": "Death-associated protein kinase 3 (DAPK3, Homo sapiens, UniProt O43293)", "test": "binding", "setting": "0.1 µM", "endpoint": "remaining binding", "result": "53%"}
{"Compound": "COc1ccc2oc(-c3ccc4nc(N)oc4c3)c/c(=N\\c3ccccc3NC(=O)CCN)c2c1", "target": "Phosphatidylinositol 4-phosphate 3-kinase C2 domain-containing subunit alpha (PIK3C2A, Homo sapiens, UniProt O00443)", "test": "binding", "setting": "1 µM", "endpoint": "remaining binding", "result": "101%"}
{"Compound": "Cc1cc(F)cc2c(CCC(=O)N[C@@H]3C(=O)NC[C@H]3O)c(-c3ccc(F)cc3)[nH]c12", "target": "HTR1A", "test": "cell-free assay", "setting": "10 µM", "endpoint": "inhibition", "result": "-8%"}
{"Compound": "CCCCC(=O)Nc1ccc(-c2ccc3ncn(CCC)c(=O)c3c2)cn1", "target": "Mitogen-activated protein kinase kinase kinase 13 (MAP3K13, Homo sapiens, UniProt O43283)", "test": "binding, competition with immobilised ligand", "setting": "0.5 µM", "endpoint": "remaining binding", "result": "94%"}
{"Compound": "Cc1nc(CSc2nc(-c3ccc(C(C)(C)C)cc3)n[nH]2)cs1", "target": "Fibroblast growth factor 14", "test": "thermal stability", "setting": "25 µM", "endpoint": "ΔTm", "result": "0.3 °C"}
{"Compound": "CCN1/C(=C/C(C)=O)Sc2ccc(F)cc21", "target": "HTR1A", "test": "ligand displacement, radioligand", "setting": "10 µM", "endpoint": "inhibition", "result": "1.73%"}
{"Compound": "O=c1cc(-c2ccc([N+](=O)[O-])cc2)[nH]c2c(-c3ccc(Cl)cc3)c(Cc3ccccc3)nn12", "target": "Fibroblast growth factor 14", "test": "binding, SPR", "endpoint": "koff", "result": "0.00101 s⁻¹"}
{"Compound": "C[C@]1(O)CCCN(c2nc(Nc3ccc(S(=O)(=O)N[C@H]4CC[C@H](CN5CCN(c6ccc(C7CCC(=O)NC7=O)cc6F)CC5)CC4)cc3Cl)ncc2C(F)(F)F)C1 (stereo partly drawn)", "target": "Leucine-rich repeat serine/threonine-protein kinase 2 (LRRK2, Homo sapiens, UniProt Q5S007, G2019S)", "test": "binding, competition with immobilised ligand", "setting": "1 µM", "endpoint": "remaining binding", "result": "12%"}
